Experimental data taken from ChEMBL document CHEMBL4680069, “Itaconate is a covalent inhibitor of the Mycobacterium tuberculosis isocitrate lyase” (RSC Med Chem, 2021).
The source made the active and inactive calls. The calls are words filed in the database; no cut-off is given here.

Key:
[1] = Covalent inhibition of wild type N-terminal polyhis-tagged TEV protease cleavage site fused Mycobacterium tuberculosis ICL1 expressed in Escherichia coli BL21 (DE3) using DL-isocitrate as substrate measured after 1 hr by UV-Vis spectrophotometric analysis
In short: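 Recombinant ICL1 at 20 nM with 1 mM DL-isocitrate and 1 mM MgCl2 in 50 mM Tris pH 7.5. Includes 10 mM phenylhydrazine-HCl to trap product. Inhibitor tested at varying concentrations to give IC50. Four separate measurements; errors are standard deviations.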

[2] = system: Mycobacterium tuberculosis; assay: Binding affinity to recombinant Mycobacterium tuberculosis CDC1551 ICL2 (Cys215-Arg233) expressed in Escherichia coli BL21 (DE3) LOBSTR assessed as covalent adduct formation at 1 mM incubated overnight in presence of Mg2+ followed by trypsin protease digestion by tandem mass spectrometry analysis; conditions: time 12.0 hrs
[3] = system: Mycobacterium tuberculosis; assay: (§1) Binding affinity to wild type N-terminal polyhis-tagged TEV protease cleavage site fused Mycobacterium tuberculosis ICL1 expressed in Escherichia coli BL21 (DE3) assessed as compound-protein covalent adduct formation at 1 mM in absence of Mg2+ by LC-MS analysis
[4] = Binding affinity to wild type N-terminal polyhis-tagged TEV protease cleavage site fused Mycobacterium tuberculosis ICL1 expressed in Escherichia coli BL21 (DE3) in presence of MgCl2 by NMR binding analysis
[5] = system: Mycobacterium tuberculosis; assay: Binding affinity to wild type N-terminal polyhis-tagged TEV protease cleavage site fused Mycobacterium tuberculosis ICL1 expressed in Escherichia coli BL21 (DE3) assessed as covalent adduct formation at 1 mM measured after 1 min in presence of Mg2+ and glyoxylate by LC-MS/MS analysis relative to control
[6] = system: Mycobacterium tuberculosis; assay: Binding affinity to wild type N-terminal polyhis-tagged TEV protease cleavage site fused Mycobacterium tuberculosis ICL1 expressed in Escherichia coli BL21 (DE3) assessed as covalent adduct formation at 1 mM measured after 75 mins in presence of Mg2+ by LC-MS/MS analysis relative to control
[7] = Binding affinity to wild type N-terminal polyhis-tagged TEV protease cleavage site fused Mycobacterium tuberculosis ICL1 expressed in Escherichia coli BL21 (DE3) in presence of glyoxylate by NMR binding analysis
[8] = Binding affinity to wild type N-terminal polyhis-tagged TEV protease cleavage site fused Mycobacterium tuberculosis ICL1 expressed in Escherichia coli BL21 (DE3) in absence of Mg2+ by NMR binding analysis
[9] = Binding affinity to wild type N-terminal polyhis-tagged TEV protease cleavage site fused Mycobacterium tuberculosis ICL1 expressed in Escherichia coli BL21 (DE3) in presence of Mg2+ and glyoxylate by NMR binding analysis
[10] = system: Mycobacterium tuberculosis; assay: Binding affinity to wild type N-terminal polyhis-tagged TEV protease cleavage site fused Mycobacterium tuberculosis ICL1 expressed in Escherichia coli BL21 (DE3) assessed as covalent adduct formation at 1 mM measured after 5 hrs in presence of Mg2+ by LC-MS/MS analysis relative to control
[11] = system: Mycobacterium tuberculosis; assay: as §1, with “formation by measuring molecular mass” for “formation”, “mM after 12 hrs” for “mM”, “presence” for “absence”, “MgCl2” for “Mg2+”
[12] = system: Mycobacterium tuberculosis; assay: Binding affinity to wild type N-terminal polyhis-tagged TEV protease cleavage site fused Mycobacterium tuberculosis ICL1 (Ala170-Lys197) expressed in Escherichia coli BL21 (DE3) assessed as covalent adduct formation at 1 mM incubated overnight in presence of Mg2+ followed by trypsin protease digestion by tandem mass spectrometry analysis; conditions: time 12.0 hrs
[13] = system: Mycobacterium tuberculosis; assay: Binding affinity to wild type N-terminal polyhis-tagged TEV protease cleavage site fused Mycobacterium tuberculosis ICL1 expressed in Escherichia coli BL21 (DE3) assessed as covalent adduct formation in presence of glyoxylate by NMR binding analysis

C/C=C(\CC(=O)OC)C(=O)OC
IC50 [1]: > 10000 µM

O=C(O)/C=C(\CC(=O)O)C(=O)O [ACONITIC ACID]
IC50 [1]: 5020 µM

C/C=C(\CC(=O)O)C(=O)O
IC50 [1]: 3100 µM

C=C(CC(=O)OC)C(=O)OC
IC50 [1]: > 10000 µM

O=C(O)/C=C(/CC(=O)O)C(=O)O
IC50 [1]: 5200 µM

O=C(O)C/C(=C\c1ccccc1)C(=O)O
IC50 [1]: 2600 µM

C=C(CC(=O)O)C(=O)O [ITACONATE]
Activity [2]: Active | IC50 [1]: 420 µM | Activity [3]: inactive | Kd [4]: 112 µM | Activity [5]: 100% | Activity [6]: 50% | Kd [7]: > 500 µM | Kd [8]: > 500 µM | Kd [9]: 123 µM | Activity [10]: 100% | Activity [11]: Active | Activity [12]: Active | Activity [13]: inactive
